In ChEMBL document CHEMBL3853279, “Tadehaginosides A-J, Phenylpropanoid Glucosides from Tadehagi triquetrum, Enhance Glucose Uptake via the Upregulation of PPARγ and GLUT-4 in C2C12 Myotubes” (J Nat Prod, 2016) one finds Activity data, which are given here for nine compounds.

For series [1], the target named is T1, Peroxisome proliferator-activated receptor gamma (Mus musculus) (UniProt P37238).
T1 sequence (whole entry): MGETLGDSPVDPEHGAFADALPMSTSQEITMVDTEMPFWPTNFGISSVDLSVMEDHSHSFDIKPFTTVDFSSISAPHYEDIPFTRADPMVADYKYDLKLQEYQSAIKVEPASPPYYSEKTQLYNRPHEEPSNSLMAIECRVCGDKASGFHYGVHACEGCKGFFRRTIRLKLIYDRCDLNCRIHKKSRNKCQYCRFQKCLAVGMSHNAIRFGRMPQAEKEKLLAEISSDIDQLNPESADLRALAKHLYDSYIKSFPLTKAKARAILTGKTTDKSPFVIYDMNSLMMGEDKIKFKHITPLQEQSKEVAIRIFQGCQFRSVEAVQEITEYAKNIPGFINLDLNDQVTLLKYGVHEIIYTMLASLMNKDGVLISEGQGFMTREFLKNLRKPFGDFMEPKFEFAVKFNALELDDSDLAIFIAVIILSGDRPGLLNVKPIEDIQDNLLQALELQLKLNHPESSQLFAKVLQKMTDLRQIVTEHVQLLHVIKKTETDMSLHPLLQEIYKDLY
Description: Transactivation of PPARgamma in mouse C2C12 cells assessed as increase in GLUT-4 mediated 2-NBDG uptake at 10 uM after 6 hrs by fluorescence assay. In kind it is cell-based. In outline: (§1)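 Uptake was run in C2C12 myotubes (4 days in DMEM/1% FBS) kept in serum-free DMEM. 2-NBDG 10 μM and compound (DMSO solution) were added together for the stated time. Medium was then discarded, and cells were washed twice with PBS and scraped in ice-cold PBS. Cell-associated 2-NBDG was read by fluorescence at Ex/Em 475/550 nm, under basal or insulin-stimulated conditions.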

Series [2] concerns the target T1, Peroxisome proliferator-activated receptor gamma (Mus musculus). Description: Transactivation of PPARgamma in mouse C2C12 cells assessed as increase in GLUT-4 mediated 2-NBDG uptake at 5 to 20 uM at 4 hrs by fluorescence assay. In kind it is cell-based. In outline:
as §1

For a further series, the species on record is Mus musculus. Put plainly: Cytotoxicity against mouse C2C12 cells assessed as cell viability at 1 to 20 uM after 4 hrs by MTT assay. It counts as toxicity, cell-based. Conditions: c2c12, 4 h. In outline: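 C2C12 myoblasts differentiated to myotubes in DMEM with 1% FBS, changed daily for 4 days, then seeded in 96-well plates. Cells were exposed to test compound for 4 h, with digitonin 100 μg/mL as positive control. MTT reagent was added, then DMSO, and absorbance was read at 565 nm as viability.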
On the technique in general: Tetrazolium dyes change colour on reduction, which living cells bring about.

In series [3] the target is T1, Peroxisome proliferator-activated receptor gamma (Mus musculus). Description: Transactivation of PPARgamma in mouse C2C12 cells at 1 to 10 uM after 24 hrs by DR-1 luciferase reporter gene assay. It counts as cell-based. In outline: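 C2C12 myotubes were transiently co-transfected with a DR-1 luciferase reporter and a PPARγ expression vector. Six hours after transfection, the medium was replaced with fresh medium containing the agonist. Luciferase activity was measured 24 h later by kit assay.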
For orientation: A reporter such as luciferase makes a cellular process visible.

Series [4] shares this target. Description: Transactivation of PPARgamma in mouse C2C12 cells assessed as increase in GLUT-4 mediated 2-NBDG uptake at 10 uM after 2 to 8 hrs by fluorescence assay. In kind it is cell-based. In outline: as §1
Series [5] shares this target. Description: Transactivation of PPARgamma in mouse C2C12 cells assessed as increase in GLUT-4 mediated 2-NBDG uptake at 4 hrs by fluorescence assay. In kind it is cell-based. In outline:
as §1

For series [6] the target is unchanged. Put plainly: Transactivation of PPARgamma in mouse C2C12 cells assessed as increase in GLUT-4 mediated insulin-induced 2-NBDG uptake at 4 hrs by fluorescence assay. It counts as cell-based. In outline: as §1
For series [7] the target is unchanged. Put plainly: Transactivation of PPARgamma in mouse C2C12 cells assessed as increase in GLUT-4 levels in at 1 to 10 uM after 6 hrs by ELISA. It counts as cell-based. In outline:
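Myotubes were differentiated from C2C12 myoblasts over 4 days in DMEM plus 1% FBS, then treated 6 h in serum-free DMEM at 1 and 10 μM, with rosiglitazone 10 μM as reference. Cells were PBS-washed and lysed, and lysates were spun 20 min at 13000g, 4 °C. GLUT-4 in the supernatant was quantified by mouse GLUT-4 ELISA.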

Calls of active or inactive are those of the source. The rule behind the calls is not given here.

With `O=C(/C=C/c1ccc(O)cc1)O[C@H]1[C@H](Oc2cc(O)cc(O)c2)O[C@H](CO)[C@@H](O)[C@@H]1O`, the result in series [1] was Active.

Take `CC(=O)c1c(O)cc(O)cc1O[C@@H]1O[C@H](COC(=O)/C=C\c2ccc(O)cc2)[C@@H](O)[C@H](O)[C@H]1O`: in series [1], the outcome was Active.

`O=C(OC[C@H]1O[C@@H](Oc2cc(O)cc(O)c2)[C@H](O)[C@@H](O)[C@@H]1O)[C@H]1[C@H](C(=O)OC[C@H]2O[C@@H](Oc3cc(O)cc(O)c3)[C@H](O)[C@@H](O)[C@@H]2O)[C@H](c2ccc(O)cc2)[C@H]1c1ccc(O)cc1`: in series [1], the result was Active.

On to `O=C(/C=C/c1ccc(O)cc1)O[C@H]1[C@H](O)[C@@H](O)[C@H](Oc2cc(O)cc(O)c2)O[C@@H]1CO`, for which, in series [1], the outcome was Active.

In the case of `CC(=O)c1c(O)cc(O)cc1O[C@@H]1O[C@H](COC(=O)/C=C/c2ccc(O)cc2)[C@@H](O)[C@H](O)[C@H]1O`, the outcome in series [1] was Active.

For `O=C(OC[C@H]1O[C@@H](Oc2cc(O)cc(O)c2)[C@H](O)[C@@H](O)[C@@H]1O)[C@H]1[C@H](c2ccc(O)cc2)[C@H](C(=O)OC[C@H]2O[C@@H](Oc3cc(O)cc(O)c3)[C@H](O)[C@@H](O)[C@@H]2O)[C@H]1c1ccc(O)cc1`, the outcome in series [2], in series [3], in series [1], in series [4] and in series [7] was Active. Further, the Activity result is “Non-Toxic” in the series listed under Mus musculus, “Dose-dependent effect” in series [5] and “Dose-dependent effect” in series [6].

In the case of `O=C(/C=C/c1ccc(O)cc1)O[C@@H]1[C@@H](O)[C@H](Oc2cc(O)cc(O)c2)O[C@H](CO)[C@H]1O`, the result in series [1] was Active.

In the case of `O=C(/C=C\c1ccc(O)cc1)O[C@H]1[C@H](Oc2cc(O)cc(O)c2)O[C@H](CO)[C@@H](O)[C@@H]1O`, the result in series [1] was Active.

As for `O=C(/C=C/c1ccc(O)cc1)OC[C@H]1O[C@@H](Oc2cc(O)cc(O)c2)[C@H](O)[C@@H](O)[C@@H]1O`, the result in series [1] was Active.
